Laboratory results taken from ChEMBL document CHEMBL3286175, “Cytotoxic alkylated hydroquinone, phenol, and cyclohexenone derivatives from Aspergillus violaceofuscus Gasperini” (2014).

Assays:
Assay type in all cases: functional
[1] = tested on: HeLa; assay: Cytotoxicity against human HeLa cells assessed as cell viability after 24 hrs by WST-1 assay; details: read-out: LD50 (the source's name)
Procedure, shortened: (§1)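 Cells from ATCC grown in McCoy's 5A with 10% FBS, penicillin (100 units/mL) and streptomycin (100 μg/mL) at 37 °C, 5% CO2. Seeded at 1 × 10^4 cells per well with a range of compound concentrations for 24 h. Viability read by WST-1. LD50 values reported as mean ± SD (n = 5).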

[2] = tested on: RAW264.7; assay: Cytotoxicity against mouse RAW264.7 cells assessed as cell viability after 24 hrs by WST-1 assay; details: RAW264.7, 24 h, read-out: LD50 (the source's name); procedure, shortened: as §1
[3] = tested on: Jurkat; assay: Cytotoxicity against human Jurkat cells assessed as cell viability after 24 hrs by WST-1 assay; details: read-out: LD50 (the source's name); procedure, shortened: as §1
[4] = tested on: MOLT-4; assay: Cytotoxicity against human MOLT4 cells assessed as cell viability after 24 hrs by WST-1 assay; details: MOLT-4, 24 h, read-out: LD50 (the source's name); procedure, shortened: as §1
[5] = tested on: MCF7; assay: Cytotoxicity against human MCF7 cells assessed as cell viability after 24 hrs by WST-1 assay; details: MCF7, 24 h, read-out: LD50 (the source's name); procedure, shortened: as §1
[6] = tested on: HCT-116; assay: Cytotoxicity against human HCT116 cells assessed as cell viability after 24 hrs by WST-1 assay; details: HCT-116, 24 h, read-out: LD50 (the source's name); procedure, shortened: as §1

SMILES: CCCCCCCc1c(O)ccc(O)c1CO
- CC50 [1]: 77.6 µM
- CC50 [2]: 20.1 µM
- CC50 [3]: 8.2 µM
- CC50 [4]: 5.9 µM
- CC50 [5]: 93 µM
- CC50 [6]: 61.8 µM

SMILES: CCCCC/C=C/C1=C(CO)C(=O)C[C@H](O)[C@@H]1O
- CC50 [1]: > 100 µM
- CC50 [2]: > 100 µM
- CC50 [3]: > 100 µM
- CC50 [4]: > 100 µM
- CC50 [5]: > 100 µM
- CC50 [6]: > 100 µM

SMILES: Nc1ccn([C@@H]2O[C@H](CO)[C@@H](O)C2(F)F)c(=O)n1 [GEMCITABINE]
- CC50 [1]: 0.023 µM
- CC50 [2]: 0.005 µM
- CC50 [3]: 0.012 µM
- CC50 [4]: 0.008 µM
- CC50 [5]: 0.004 µM
- CC50 [6]: 0.005 µM

SMILES: CCCCC/C=C/C1=C(CO)C(=O)[C@H]2O[C@H]2[C@@H]1O
- CC50 [1]: 77.8 µM
- CC50 [2]: 6.5 µM
- CC50 [3]: 20 µM
- CC50 [4]: 11.2 µM
- CC50 [5]: 75 µM
- CC50 [6]: 6.4 µM

SMILES: CCCCCCC(O)c1c(O)ccc(O)c1CO (stereo not drawn)
- CC50 [1]: > 100 µM
- CC50 [2]: 55.4 µM
- CC50 [3]: > 100 µM
- CC50 [4]: > 100 µM
- CC50 [5]: > 100 µM
- CC50 [6]: 69.7 µM

SMILES: CCCCCCC(O)c1cccc(O)c1CO (stereo not drawn)
- CC50 [1]: 64.2 µM
- CC50 [2]: 26.2 µM
- CC50 [3]: 8.3 µM
- CC50 [4]: 6.2 µM
- CC50 [5]: > 100 µM
- CC50 [6]: 66 µM

SMILES: CCCCC/C=C/c1c(O)ccc(O)c1CO
- CC50 [1]: 24.6 µM
- CC50 [2]: 5.6 µM
- CC50 [3]: 3.1 µM
- CC50 [4]: 3 µM
- CC50 [5]: 14.8 µM
- CC50 [6]: 5.8 µM

SMILES: CCCCC/C=C/C1=C(CO)[C@H](O)[C@H]2O[C@H]2[C@@H]1O
- CC50 [1]: > 100 µM
- CC50 [2]: > 100 µM
- CC50 [3]: > 100 µM
- CC50 [4]: > 100 µM
- CC50 [5]: > 100 µM
- CC50 [6]: > 100 µM
